From PubChem BioAssay
ADAM10 inh = ADAM10 inhibition, QFRET primary screen. 0.62% of 370,000 active. inhibition, % at 7 µM. recombinant ADAM10, EDANS/DABCYL FRET peptide cleavage, 3 h. AID 720582;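 active = inhibition above a per-campaign cutoff equal to the mean of compounds falling between control-based bounds plus 3 SD, cut at about 20% in these data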;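 note: 0% = DMSO wells while the 100% control is not disclosed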
MPTP inh = permeability transition pore inhibition; isolated mouse mitochondria, Ca2+ swelling absorbance, 30 min; AID 602449; 1.4% of 360,000 active; inhibition, % at 10 µM;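 active = inhibition of 50% or more, scaled per plate between neutral and stimulator controls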;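 note: 0% = DMSO wells given calcium and 100% = 1 mM EGTA wells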
ADAM17 inh = inhibitors of human ADAM17; recombinant ADAM17, EDANS/DABCYL FRET peptide cleavage; inhibition, % at 6.95 µM; 0.83% of 370,000 active; AID 720648;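 active = inhibition above the mean of compounds lying between control limits plus 3 SD, set per campaign, cut at about 8.5% in these data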;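 note: 0% = DMSO-only wells as the low control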
Target sequence (P78536 215-824 limits assumed): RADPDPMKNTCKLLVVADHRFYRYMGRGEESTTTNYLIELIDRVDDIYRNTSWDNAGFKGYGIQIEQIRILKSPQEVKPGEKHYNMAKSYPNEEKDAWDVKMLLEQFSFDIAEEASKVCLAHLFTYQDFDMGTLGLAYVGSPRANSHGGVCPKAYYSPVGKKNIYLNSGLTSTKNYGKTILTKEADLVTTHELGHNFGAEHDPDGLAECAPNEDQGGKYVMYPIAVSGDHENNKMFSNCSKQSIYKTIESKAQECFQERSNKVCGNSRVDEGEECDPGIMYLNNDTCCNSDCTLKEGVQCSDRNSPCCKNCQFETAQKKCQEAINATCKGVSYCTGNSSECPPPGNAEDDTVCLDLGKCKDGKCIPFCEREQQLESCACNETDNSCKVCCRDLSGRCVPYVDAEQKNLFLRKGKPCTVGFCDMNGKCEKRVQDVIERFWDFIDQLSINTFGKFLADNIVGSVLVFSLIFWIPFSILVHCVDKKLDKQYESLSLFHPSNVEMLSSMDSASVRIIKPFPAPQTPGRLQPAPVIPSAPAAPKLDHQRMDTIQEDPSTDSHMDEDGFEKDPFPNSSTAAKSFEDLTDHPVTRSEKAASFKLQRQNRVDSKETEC
MT1-MMP act inh = inhibitors of human MT1-MMP activation. HT1080 RFP-PRO-GFP cells, GFP/RFP ratio fluorescence, overnight; percent of plate control window, DMSO zero. 0.061% of 360,000 active. GFP/RFP ratio change, % at 20 µM. P50281;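 active = GFP/RFP ratio change of at least 30% with cell ATP level not reduced by more than half and red fluorescence within 50% of control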
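Read-out: GFP/RFP fluorescence ratio; Test system: RFP-PRO-GFP reporter HT1080 cells; Compound dosing: single-point 20 µM compound, 1% DMSO; Times: overnight compound exposure at 37 °C.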
SKN-1 block = inhibitors of C. elegans SKN-1 | C. elegans VP596 Pgst-4::GFP/RFP ratio, acrylamide-induced, 24 h | inhibition, % at 21.8 µM | 0.49% of 360,000 active | AID 624304;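 active = interference check ratio from 0.5 to 1.5 plus GFP to RFP signal ratio inhibition reaching or exceeding a fixed threshold, cut at about 30% in these data, passing the limit was not always enough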
NR3A LBD binder = modulators (binders) of human NR3A ligand-binding domain; NR3A LBD differential scanning fluorimetry, Tm shift; 0% = protein alone, 100% = glycine-bound protein; Tm shift relative to glycine control, % at 25 µM; 2.5% of 340,000 active;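 active = melting temperature shift of at least 10% of the positive control shift, at one fixed dose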
Active calls of the source: *; i = inactive; x = not tested or not shown. Rows were chosen to be rich in hits. Some 4.7% of all compounds tested hit in one or more screens of this group.

SMILES	ADAM10 inh	MPTP inh	ADAM17 inh	MT1-MMP act inh	SKN-1 block	NR3A LBD binder
CC(C)NC(=O)C1(C)CN(S(C)(=O)=O)CC(=O)N1C1CCN(Cc2ccccc2)CC1 (stereo not drawn)	4	-2	0	-2	13	x
CC(=O)Nc1sc(C)c(C)c1C(=O)OCC(=O)N(CC(C)C)C1CCS(=O)(=O)C1 (stereo not drawn)	-12	0	-5	-1	-20	-1
CN1CCN(C(=O)CCN2C(=O)/C(=C\c3ccc(F)cc3)SC2=S)CC1	-2	0	-2	-1	24	-1
COc1ccc(-c2csc(NC(=O)CSc3nc4ccccc4c(=O)[nH]3)n2)cc1	-11	0	-4	3	11	21*
Cc1cc(C)nc(NCC(O)COc2ccccc2C)n1 (stereo not drawn)	-2	0	-1	2	29	2
COc1ccc(CCN2CC(C(=O)NCc3ccon3)CCC2=O)cc1 (stereo not drawn)	-11	1	-3	0	10	x
COc1cccc(/C=N/NC(=S)NC2CC3CC2C2C=CCC32)c1O (stereo not drawn)	-4	18	-6	4	2	-5
COc1ccccc1NC(=O)COc1ccc(/C=N/NC(=O)CSCc2cc(C)cc(C)c2)cc1	-1	5	0	3	4	4
Cc1ccccc1OCC(=O)NC(=S)Nc1cccc2cc(O)ccc12	8	3	2	0	-7	19*
O=C(Nc1ccccc1)c1ccc(Nc2c([N+](=O)[O-])cc([N+](=O)[O-])c3ccccc23)cc1	-6	42	-2	x	1	11*
Nc1cc2c(cc1Cl)-c1ccccc1C2	-10	-1	-3	-5	49*	3
COc1ccc(CN(CCN(C)C)c2ccccn2)cc1	-7	x	-6	2	-5	-2
O=C(CCCNC(=O)c1ccc(Cl)cc1)Nc1ccccc1C(F)(F)F	2	0	-1	7	-2	5
O=C(Nc1ccc2c(c1)OCO2)c1cccs1	-1	-1	-4	-1	6	11*
COc1ccc(C)cc1Nc1n[n+](-c2ccccc2)c(-c2ccc(SC)cc2)s1	-2	0	1	5	14	27*
COc1cccc(CC(=O)Nc2nc(-c3cccnc3)cs2)c1	-5	3	-1	-5	1	0
CCS(=O)(=O)NCc1ccc2c(c1)cc(C)n2C	-31	0	-6	6	18	-2
O=C(N/N=C/c1c[nH]c2ccccc12)c1ccc(Br)cc1	0	1	0	3	6	30*
O=C(CCc1nc(-c2ccccc2)c(-c2ccccc2)o1)OCc1ccc(Br)cc1	4	-1	-4	5	-1	-1
CCc1nc2ccc(C)cc2c(C(=O)Oc2cccc3cccnc23)c1C	1	0	4	-2	-15	-2
C/C(=N\OC(=O)c1cccc(C)c1)c1sc(-c2ccccc2)nc1C	-4	0	2	0	-6	18*
Cc1cc(OCc2cc(C(=O)N3CCCCCC3)no2)cc(C)c1Cl	12	0	1	-1	22	11*
COc1ccc(CNC(=O)c2cc(-c3cc(C)cc(C)c3O)n[nH]2)cc1	-3	6	-5	5	3	-1
Cc1cc(C)cc(NC(=O)c2ccc(NC(=O)c3ccco3)cc2)c1	6	1	-5	5	-24	18*
Cc1noc(C)c1C(=O)N(CC(=O)Nc1ccccc1Br)Cc1ccco1	-7	-1	-2	4	5	1
SMILES	ADAM10 inh	MPTP inh	ADAM17 inh	MT1-MMP act inh	SKN-1 block	NR3A LBD binder
CN(C)CCN=Cc1c(O)n(Cc2ccccc2)c(=O)c2ccccc12	-287	0	-95	2	8	0
CC(=O)c1ccc(NC(=O)C(C)OC(=O)c2ccc(NS(=O)(=O)c3ccc(F)c(F)c3)cc2)cc1 (stereo not drawn)	8	5	4	1	-1	11*
Cc1cc([N+](=O)[O-])ccc1-c1ccc(C2Nc3ccccc3C(=O)N2O)o1 (stereo not drawn)	10	4	-2	2	7	30*
O=C(O)CC/C(=N\Nc1ccc(Cl)cc1)c1cccs1	1	0	0	-5	-1	-6
Cc1ccc(N(C)S(=O)(=O)c2c[nH]c3ccc([N+](=O)[O-])cc23)cc1	6	17	5	0	-4	117*
CCOC(=O)c1cc2occc2n1Cc1ccc(F)cc1	5	11	0	-3	-4	15*
CCOCCCNc1ncnc2c1[nH]c1ccccc12	-141	-1	-46	0	1	0
